A selection: hits, their analogues and other compounds. The true share with any hit is near 1.2%.
PREPL inh: inhibitors of human prolyl oligopeptidase-like enzyme PREPL; inhibition, % at 5.96 µM; 320,000 compounds, 0.68% hits; AID 2751; Q4J6C6; recombinant PREPL, fluorescence polarization activity-based probe;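 further: 0% = enzyme with DMSO and 100% = wells lacking enzyme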
ASAP1 GAP inh: inhibitors of human ASAP1 ArfGAP activity | ASAP1-stimulated ARF1 GTP hydrolysis, GDP FP detection | 360,000 compounds, 0.19% hits | inhibition, % at 16.5 µM; in the data active means inhibition above about 25%;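 further: 0% = vehicle with enzyme and substrate and 100% = no enzyme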
Target sequence (Q9ULH1 325-724 limits assumed): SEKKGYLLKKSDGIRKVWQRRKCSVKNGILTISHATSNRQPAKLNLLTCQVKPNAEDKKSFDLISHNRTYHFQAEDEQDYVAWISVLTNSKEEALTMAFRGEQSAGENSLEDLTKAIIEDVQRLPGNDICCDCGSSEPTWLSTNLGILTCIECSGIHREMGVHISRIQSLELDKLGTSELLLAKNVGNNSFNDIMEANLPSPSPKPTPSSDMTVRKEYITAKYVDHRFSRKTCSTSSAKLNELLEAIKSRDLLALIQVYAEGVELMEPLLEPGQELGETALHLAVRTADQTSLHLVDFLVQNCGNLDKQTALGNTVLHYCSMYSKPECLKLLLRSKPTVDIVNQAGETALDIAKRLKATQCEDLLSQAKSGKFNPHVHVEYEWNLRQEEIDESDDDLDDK
IDE cell inh: cellular human IDE inhibition | HEK cells, FAbetaB cleavage, fluorescence polarization | P14735 | inhibition, % at 5.59 µM | AID 434962 | 320,000 compounds, 0.41% hits;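 active means percent inhibition above the average of all tested compounds plus 3 SD, set per screening campaign, cut at about 16% in these data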;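 further: IDE supplied by intact live HEK cells; FP after avidin binding of uncleaved biotin substrate so inhibition keeps polarization high; 0% = DMSO wells and 100% = 60 µM reference IDE inhibitor Ii1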
ARFGAP1 inhibitor: inhibitors of rat ARFGAP1. Q62848. 360,000 compounds, 0.26% hits. inhibition, % at 16.5 µM. Arfgap1-stimulated ARF1 GTP hydrolysis, GDP FP detection;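 active means inhibition above a per-plate limit, mean inhibition of low control wells plus 3 SD, cut at about 25% in these data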;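 further: 0% = DMSO wells with enzyme and 100% = wells lacking Arfgap1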
Target sequence (Q62848 1-136 limits assumed): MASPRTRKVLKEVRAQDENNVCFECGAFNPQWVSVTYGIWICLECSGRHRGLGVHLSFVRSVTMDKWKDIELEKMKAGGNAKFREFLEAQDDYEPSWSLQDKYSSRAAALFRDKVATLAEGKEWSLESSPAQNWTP
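System: truncated rat Arfgap1 GAP domain / Benchmarks: high control wells lacking Arfgap1, low control full reaction with DMSO / Times: compound-enzyme preincubation 20 min, reaction 120 min, detection 60 min, 25 °C / Repeats: one replicate per compound / Also added: human ARF1(Δ1-17)-GTP substrate / Measured by: Tracer-displacement fluorescence polarization with EDTA stop, 620/688 nm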
IDE act: activators of human insulin-degrading enzyme in cells | P14735 | HEK cells, FAbeta-B cleavage, fluorescence polarization; 0% vehicle, 100% cell-free pure enzyme wells | activation, % at 5.96 µM | 340,000 compounds, 0.073% hits | AID 493087;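 active means activation above the mean of all tested compounds plus 3 SD, set per screening campaign, cut at about 17% in these data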
PREPL inh cf: human PREPL inhibition, confirmation; AID 2803; inhibition, % at 5.96 µM; recombinant PREPL, fluorescence polarization activity probe; shares compounds with PREPL inh; 2,000 compounds, 67% hits;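 further: 0% = protein with DMSO and 100% = wells lacking protein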
* marks the source's active call; other numbers are inactive results; · = not tested or not shown. Unless noted, no stated cut-off is given here; in the data, active means inhibition above about 43%; inactive means the rest.

SMILES	PREPL inh	ASAP1 GAP inh	IDE cell inh	ARFGAP1 inhibitor	IDE act	PREPL inh cf
Cc1c(CCOC(=O)c2ccc([N+](=O)[O-])cc2)sc[n+]1CC(=O)c1ccccc1	63*	3	-3	7	1	29
CCC(C)(C)NC(=O)C(c1ccc(OC)cc1)N(C(=O)CCC(=O)Nc1cc(C)on1)c1ccc(OC)c(OC)c1 (configuration not stated)	8	-9	3	-5	-1	·
CC(C)=CCC/C(C)=C/CNC(=O)CC1C[C@H](C(=O)N2CCOCC2)[C@@]2(C)c3[nH]c4ccccc4c3CCN2C1=O (some centres not stated)	57*	5	1	-8	5	33
Cc1cc(NS(=O)(=O)c2ccc(Nc3nc(-c4sc(NC(=O)c5ccccc5)nc4C)cs3)cc2)no1	66*	·	2	·	·	63*
O=C1[C@@H]2CSCN2C(=O)CN1Cc1ccccc1F	11	-3	-1	-6	-3	·
COc1ccc(CNC(=O)CCS(=O)(=O)c2ccc3c(c2)NC(=O)C(C)S3)cc1 (configuration not stated)	-5	-2	3	-7	0	·
OC(c1cccc(Cl)c1)c1nc(-c2cccc3cccnc23)cs1 (configuration not stated)	·	-7	·	-3	·	·
Cc1ccc(C(=O)Oc2cc(C)n(C)c(=O)c2)cc1	47*	-1	3	9	-1	26
O=C(NCc1ccccc1)C(c1ccc(F)cc1)N(C(=O)c1csnn1)c1ccccc1 (configuration not stated)	2	-12	-3	-1	3	·
OCCN1CCN(c2ncnc3c2ncn3[C@H]2CN(Cc3ccc4c(c3)OCO4)C[C@@H](CO)O2)CC1	·	-19	·	-3	·	·
N#C/C(=C\C1CC2C=CC1C2)c1nc2ccccc2[nH]1 (configuration not stated)	48*	-1	4	5	-4	9
COCCCNC(=O)/C(C#N)=C/c1c(N2CCN(c3cccc(Cl)c3)CC2)nc2c(C)cccn2c1=O	18	3	3	2	-3	·
CCC[C@@H](CN1CCC[C@H]1CN1C(N)=NC[C@H]1CC(C)C)N1C[C@@H]([C@H](C)CC)N(CCCC2CCCC2)C1=N	46*	-14	-5	0	9	45*
COc1ccc(N2CCN(c3nc4c(C)cccn4c(=O)c3/C=C(\C#N)C(N)=O)CC2)cc1	54*	1	1	14	3	53*
NCCCn1c(C(=O)c2cc(Cl)c(N)c(Cl)c2)c2ccc([N+](=O)[O-])cc2[n+]1[O-]	61*	14	4	5	3	69*
CC(C)CN(C(=O)COC(=O)c1ccc(-c2ccccc2)cc1)C1CCS(=O)(=O)C1 (configuration not stated)	48*	6	8	9	2	40
CCN1CCN(C(=O)Cn2ncc3c([nH]c4ccccc43)c2=O)CC1	4	-7	-5	5	2	·
CC(C)NC(=O)c1ccc(NC(=O)CC2SC(N3CCCCC3)=NC2=O)cc1 (configuration not stated)	80*	-6	3	4	1	18
O=C(Nc1ccccc1)C1=C[C@@H](c2coc3ccccc3c2=O)C[C@@H](OCc2ccc(CO)cc2)O1	49*	-4	8	0	2	48*
COC(=O)CCC(=O)OC1(C)C(=O)C2=CN(C3CC3)C(c3ccc(OC)cc3)=CC2=C(Br)C1=O (configuration not stated)	75*	11	-2	0	0	69*
CCC(CO)Oc1cc(NCc2ccccc2Cl)c2ncn(C(C)C)c2c1 (configuration not stated)	60*	11	5	9	4	30
Cc1ccc(NS(=O)(=O)c2ccc(C(=O)Nc3nncs3)cc2)cc1	45*	8	10	-6	1	8
CC(NC(=O)C(=O)NN=C1CCCC1)c1ccccc1 (configuration not stated)	-5	-3	-4	10	8	·
Cc1ccccc1NC(=O)C(C#N)Cc1cccnc1 (configuration not stated)	70*	6	8	-8	7	1
S=C(Nc1cc(Cl)cc(Cl)c1)N1CCN(c2ccccn2)CC1	·	9	·	0	-2	·
SMILES	PREPL inh	ASAP1 GAP inh	IDE cell inh	ARFGAP1 inhibitor	IDE act	PREPL inh cf
O=C(NCc1ccccc1)c1ccc2c(=O)n(CC3CCCO3)c(=S)[nH]c2c1 (configuration not stated)	11	-21	4	4	4	·
COc1ccccc1/C=N/NC(=O)c1ccc(Br)cc1	0	-18	5	-2	-1	·
Cc1nc(N)sc1C(=O)N1N=N1	10	-5	7	-4	9	·
Cc1ccc(SCCc2cc[n+](CC(=O)c3ccccc3)cc2)cc1	34	0	-1	3	-3	·
Cc1noc(NS(=O)(=O)c2ccc(NC(=O)Nc3ccc(Cl)c(Cl)c3)cc2)c1C	48*	11	3	0	6	46*
Cc1cc(N2CCN(C)CC2)nc2ccc(NC(=O)CCC(=O)NCCC3=CCCCC3)cc12	15	17	2	6	5	·
O=C(CSc1nnnn1-c1ccccc1)Nc1nsc(-c2ccccc2)n1	12	-3	0	-15	2	·
Cc1cc2occ(CC(=O)OCC(=O)Nc3sc4c(c3C#N)CCC(C)C4)c2cc1C (configuration not stated)	7	-7	6	-5	-1	·
O=C(NC1CCCC1)c1ccc2nc(-c3ccco3)c(-c3ccco3)nc2c1	62*	·	-1	·	1	34
Cc1ccc(C)c(C(=O)COC(=O)CN2C(=O)C3C4C=CC(C4)C3C2=O)c1 (configuration not stated)	-10	-7	1	-12	2	·
O=C(C[n+]1ccc2ccccc2c1)c1cccc2ccccc12	52*	-9	4	-3	5	3
CCc1nc2ccc(C(=O)NC3CCN(Cc4ccccc4)CC3)cn2c1N(CC)Cc1cccc(Br)c1	·	-4	·	-7	·	·
O=c1cc(CN2CCCc3ccccc32)nc2sccn12	51*	-11	0	-3	8	19
CCOc1cc(/C=N/N=C2/NC(=O)C(CC(=O)O)S2)ccc1OCc1ccc(Cl)cc1Cl (configuration not stated)	49*	·	-2	·	1	64*
Cc1cccc(NC(=O)CSc2cc(C(=O)c3nccn3C)c3ccccc3n2)c1	2	3	-5	7	1	·
COc1cc2c(cc1OC)C(Cc1ccc(O)c(Oc3ccc(C[C@H]4c5cc(OC)c(OC)cc5CCN4C)cc3)c1)N(C)CC2 (some centres not stated)	45*	·	1	·	·	52*
COc1ccc(-c2oc3ncnc(NCCN4CCOCC4)c3c2-c2ccc(OC)cc2)cc1	21	·	1	·	1	·
COc1ccccc1N1CCN(C(=O)c2ccccc2N(C)S(=O)(=O)c2ccc(C)cc2)CC1	11	5	6	11	-1	·
Nc1c(-c2n[nH]c(=S)n2-c2ccc(Cl)cc2Cl)cnn1-c1ccccc1	-5	-3	1	-5	0	·
